Assay outcomes deposited in PubChem by Broad Institute.
In the library only some 1.9% were active in any assay of this set; here they are far more common.
PglD inh = C. jejuni PglD acetyltransferase inhibitors, primary screen, biochemical, DTNB colorimetric, single point; UDP-N-acetylbacillosamine N-acetyltransferase PglD (Campylobacter jejuni); AID 602405, 2012; inhibition, % at 12.5 µM; purified PglD enzyme, DTNB colorimetric CoA detection; 360,000 tested, 0.098% active; in the data active = inhibition above about 16%, passing the limit was not always enough
Ecoli rRNA inh = reduced GFP signal of wild-type E. coli, primary screen, bacterial rRNA inhibitor project, GFP/RFP fluorescence, OD600, single point; AID 720706, 2013; 350,000 tested, 1.6% active; E. coli WT GFP vs humanized-ribosome RFP mutants, 24 h; active compounds read low; DMSO median 0, no signal -100; GFP signal change (wild-type ribosome), % (test concentration not listed);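 active = significant combined selectivity score with lowered wild-type GFP, culture density cut under 30%, mutant RFP and density less affected; inactive = any of these conditions unmet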
RAD54 branch = inhibitors of human RAD54 branch migration, primary screen, biochemical, fluorescence, single point; DNA repair and recombination protein RAD54-like (Homo sapiens), Q92698; RAD54 Holliday junction branch migration, FAM/BHQ fluorescence; inhibition, % at 10.4 µM; 360,000 tested, 0.14% active;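 active = mean normalized replicate activity at least 40 and at least half of replicates scoring 40 or more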;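 note: inhibitors cause a drop in the FAM fluorescence signal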
RAD52 inh = RAD52 DNA annealing inhibitors, primary screen, biochemical, FRET, single point, set 2; recombinant RAD52 DNA annealing, FRET fluorescence; DNA repair protein RAD52 homolog (Homo sapiens), P43351; 360,000 tested, 0.46% active; inhibition, % at 18.7 µM;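 active = every replicate showing at least 50% inhibition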
Target sequence (P43351 whole entry, looked up): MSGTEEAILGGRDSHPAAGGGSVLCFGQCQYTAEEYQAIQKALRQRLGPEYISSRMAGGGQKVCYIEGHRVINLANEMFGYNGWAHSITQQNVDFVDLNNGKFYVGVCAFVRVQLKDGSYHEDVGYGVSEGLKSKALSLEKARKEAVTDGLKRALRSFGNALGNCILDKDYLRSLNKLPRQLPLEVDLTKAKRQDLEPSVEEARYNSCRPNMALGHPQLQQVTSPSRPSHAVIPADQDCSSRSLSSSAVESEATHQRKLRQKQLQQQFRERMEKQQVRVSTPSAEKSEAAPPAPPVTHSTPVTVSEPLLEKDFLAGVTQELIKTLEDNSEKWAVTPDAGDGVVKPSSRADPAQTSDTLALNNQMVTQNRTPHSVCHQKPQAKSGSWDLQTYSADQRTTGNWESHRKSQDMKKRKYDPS
Cneo AK release = Cryptococcus neoformans cell lysis inducers, primary screen, AK release luminescence, single concentration. C. neoformans lysis, adenylate kinase release luminescence, 4 h; normalised: neutral wells 0, clomiphene wells 100. lysis activity, % at 15 µM. 360,000 tested, 0.2% active;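 active = mean lysis activity across replicates of at least 80%, whatever share of replicates individually reach that level; inactive = mean lysis activity below 80%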
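Assay system: log-phase C. neoformans yeast / Quantity: yeast cell density of 5 × 10^6 cells/mL / Medium: fresh YPD growth medium / Compound: single dose / Timing: static 4 h at 37 °C with compound, 1 h detection / Measured by: adenylate kinase release luminescence / Read-out: lysis from increased AK signal / Benchmarks: Clomiphene as positive lysis control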
Hits are given with their value; n = inactive; x = no result shown.

SMILES | PglD inh | Ecoli rRNA inh | RAD54 branch | RAD52 inh | Cneo AK release
Cc1noc(C)c1S(=O)(=O)N(C)C[C@@H]1Oc2ccc(NC(=O)CCCCCC(=O)Nc3ccccc3N)cc2CC(=O)N([C@@H](C)CO)C[C@@H]1C | x | n | x | n | x
COc1ccc(C(=O)NCc2cccnc2)cc1Br | n | x | n | x | n
COc1ccc(NC(=O)N(C)C[C@H]2OCCCC[C@@H](C)Oc3ccc(NC(=O)c4ccccc4)cc3C(=O)N([C@H](C)CO)C[C@H]2C)cc1 | n | n | n | n | 83
CCN1C(=O)c2cccc3c(S(=O)(=O)N(C)C)ccc1c23 | n | n | n | n | n
Clc1ccc(C2CC(c3cccs3)n3ncnc3N2)cc1 (configuration not stated) | n | -41 | n | n | n
COc1ccc(NC(=O)Nc2cccc3c2O[C@H](CN(C)Cc2ccncc2)[C@H](C)CN([C@@H](C)CO)C3=O)cc1 | 22 | n | n | n | n
COc1cc(SC)ccc1C(=O)Nc1nccs1 | n | -25 | n | n | n
CNC[C@H]1OCCCC[C@H](C)Oc2ccc(NC(=O)Nc3c(C)noc3C)cc2C(=O)N([C@@H](C)CO)C[C@@H]1C | x | n | x | x | x
Cc1cc(F)ccc1S(=O)(=O)Nc1ccccc1C(=O)NCc1cccnc1 | x | -24 | x | n | x
Cc1ccc(Cl)c(OCC(=O)OCC(=O)c2ccc[nH]2)c1 | n | n | n | n | n
C[C@@H]1CN(C)C(=O)Cc2cc(NS(C)(=O)=O)ccc2O[C@H]1CN(C)C | x | n | x | x | x
C=CCNC(=O)[C@H]1[C@@H]2C(=O)O[C@@H](c3ccccc3)[C@@H](c3ccccc3)N2[C@@H](c2ccc(O)cc2)[C@]12C(=O)N(C(=O)OCCOC)c1ccc(C#CC3(O)CCCCCC3)cc12 | n | x | n | n | n
NCC(c1ccco1)c1c[nH]c2ccccc12 (configuration not stated) | n | n | n | n | n
COc1ccc2c3c([nH]c2c1)[C@@H](CO)N(Cc1cccc(Cl)c1)CC31CN(C(C)=O)C1 | x | n | x | n | x
Cc1ccccc1S(=O)(=O)N1CCCCN2[C@H](CO)[C@@H](c3ccc(-c4ccccc4)cc3)[C@H]2C1 | n | x | n | 70 | n
C[C@H](CO)N1C[C@H](C)[C@H](CN(C)S(=O)(=O)c2ccccc2)Oc2ccc(NS(=O)(=O)c3ccc(F)cc3)cc2C1=O | n | n | n | x | 104
CCOc1ccc2nc(SCC(=O)Nc3cccc(S(=O)(=O)NC4=NCCCCC4)c3)[nH]c2c1 | n | -27 | n | n | n
CCC(=O)N(C)CCc1cc2c(c(OC)c1/C=N/NC(=O)c1ccncc1)OCO2 | n | n | n | n | n
NC(=O)Cc1ccc(C(=O)c2ccc(Cl)cc2)s1 | n | -24 | n | n | n
COc1ccc(C(=O)NC(=S)NCc2cccnc2)cc1Cl | n | -21 | n | n | n
CC(Oc1ccccc1)C(=O)Nc1nnc(S(=O)(=O)N2CCCCC2)s1 (configuration not stated) | n | n | n | n | n
O=C(COc1ccc(Br)cc1)N1CCc2ccccc2C1 | x | -26 | x | n | x
C/C=C/c1ccc2c(c1)[C@H]1[C@H](CCN1C(=O)COC)[C@@H](CO)N2 | x | n | x | x | x
CCS(=O)(=O)N[C@@H]1C=C[C@H](CC(=O)NCc2ccccn2)O[C@@H]1CO | x | n | x | n | x
COc1ccc(NC(=O)Nc2c(O)ccc3ccccc23)cc1 | x | -26 | x | n | x
SMILES | PglD inh | Ecoli rRNA inh | RAD54 branch | RAD52 inh | Cneo AK release
O=C(c1ccccn1)N1C[C@H]2[C@@H](c3ccccc31)[C@H](CO)N2C(=O)Nc1ccccc1 | n | n | n | n | n
CCOc1ccccc1/C=C/C(=O)c1ccc(Cl)cc1 | x | -27 | x | n | x
Cc1noc(C)c1NC(=O)N(C)C[C@@H]1Oc2cc(C#CCC3CCCC3)ccc2S(=O)(=O)N([C@@H](C)CO)C[C@H]1C | n | n | n | n | n
O=[N+]([O-])c1ccc(O)c(C(C#Cc2ccccc2)N2CCOCC2)c1 (configuration not stated) | x | -31.9 | x | n | x
CCc1c(C)nc2ncnn2c1NCCc1ccc(OC)cc1 | n | -27 | n | n | n
CCN(CC)CCNc1cccc2sc3ccccc3c(=O)c12 | n | x | 89.8 | n | n
CCOCC(=O)OCC(=O)Nc1cc(OC)c([N+](=O)[O-])cc1C | x | n | x | n | x
Cc1nnc(NC(=O)CSc2nc3ccccc3[nH]2)s1 | x | n | x | n | x
O=[N+]([O-])c1ccccc1CCc1ccccc1[N+](=O)[O-] | n | n | n | n | n
COc1cccc(-c2cnc3c(c2)C(=O)N([C@H](C)CO)C[C@H](C)[C@H](CN(C)S(=O)(=O)c2cccs2)O3)c1 | n | n | n | n | n
Cc1cc(=O)oc2cc(NS(=O)(=O)c3ccc(F)cc3)ccc12 | n | -22 | n | n | n
COc1ccc(NS(=O)(=O)c2cc(C(=O)OC(C)C(=O)N3CCOCC3)ccc2Cl)cc1 (configuration not stated) | x | n | x | n | x
O=S(=O)(Cc1ccccc1)N1CCCCN2[C@H](CO)[C@@H](c3ccc(C#Cc4ccccc4)cc3)[C@@H]2C1 | n | n | n | n | n
CC(=O)Nc1ccc(N2CCOCC2)c(S(=O)(=O)Nc2ccccc2Cl)c1 | n | n | n | n | n
COc1ccc(NC(=O)O/N=C/c2ccccc2Cl)cc1 | x | -13 | x | n | x
O=C(c1ccco1)N1CCN(C(=S)Nc2ccc(Br)cc2Cl)CC1 | n | -44 | n | n | n
COc1ccc(N2CCN(C(=O)C3CCCN(c4ncnc5c4nc4n5CCCCC4)C3)CC2)cc1 (configuration not stated) | n | -26 | n | n | n
Cn1cnc(S(=O)(=O)N2C[C@H](O)COC[C@@H]3O[C@@H](CC(=O)NCc4ccc(F)cc4)CC[C@H]32)c1 | n | n | n | n | n
Cc1ccc(S(=O)(=O)NNC(=O)Nc2ccc([N+](=O)[O-])cc2)c(C)c1 | n | -22.6 | n | n | n
COc1cc(SC)ccc1C(=O)Nc1ccccc1 | n | x | n | x | n
CC(C)n1c(C(=O)OCC(=O)NCc2ccc3c(c2)OCO3)cc2sccc21 | n | -25 | n | n | n
O=C(CC1CC1)N1CC2(C1)[C@@H](c1ccccc1)[C@H](CO)N2CC1CCOCC1 | x | n | x | n | x
CCc1nc(NCc2cccs2)c2nnn(Cc3ccccc3)c2n1 | n | n | n | n | n
